Results as given in ChEMBL document CHEMBL3108706, “Design, synthesis, and biological activity of novel dicoumarol glucagon-like peptide 1 conjugates” (J Med Chem, 2013).
The source made the active and inactive calls. The rule behind the calls is not given here.

Assays:
Rattus norvegicus [1] = test: Anticoagulant activity in Sprague-Dawley rat assessed as prothombin time at 1 umol/kg, iv administered for 6 days measured on day 7 by coagulometric analysis (reference value: 13.5 +/- 0.32 secs); type: functional
Rattus norvegicus [2] = test: Anticoagulant activity in Sprague-Dawley rat assessed as activated […] time at 1 umol/kg, iv administered for 6 days measured on day 7 by coagulometric analysis (reference value: 26.5 +/- 0.81 secs); type: functional
Rattus norvegicus [3] = test: Anticoagulant activity in Sprague-Dawley rat assessed as thombin time at 1 umol/kg, iv administered for 6 days measured on day 7 by coagulometric analysis (reference value: 19.38 +/- 0.72 secs); type: functional
Rattus norvegicus [4] = test: Anticoagulant activity in Sprague-Dawley rat assessed as prothombin time at 150 nmol/kg, iv administered for 6 days measured on day 7 by coagulometric analysis (reference value: 13.5 +/- 0.32 secs); type: functional
Rattus norvegicus [5] = test: Anticoagulant activity in Sprague-Dawley rat assessed as prothombin time at 25 nmol/kg, iv administered for 6 days measured on day 7 by coagulometric analysis (reference value: 13.5 +/- 0.32 secs); type: functional
Mus musculus [6] = test: Antidiabetic activity in C57BL/6J-m+/+Leprdb (db/db) mouse assessed as reduction of blood glucose AUC (0 to 48 hrs) at 25 nmol/kg, ip administered for 0.5 hrs; type: functional, organism-based
Outline: (§1)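 Non-fasted male db/db mice (7 weeks, free access to food and water) got a single ip injection (25 or 150 nmol/kg) or saline. Mean ± SD, n = 6.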

Mus musculus [7] = test: Hypoglycemic activity in C57BL/6J-m+/+Leprdb (db/db) mouse assessed as time required to reduce plasma glucose level below 8.35 mM at 150 nmol/kg, ip administered for 0.5 hrs; type: functional
Outline: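 Non-fasted male db/db mice (7 weeks, free access to food and water) got a single ip injection (25 or 150 nmol/kg) or saline. Glucose AUC0−48h and the time for glucose to return below 8.35 mM were derived. Mean ± SD, n = 6.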

Mus musculus [8] = test: Hypoglycemic activity in C57BL/6J-m+/+Leprdb (db/db) mouse assessed as time required to reduce plasma glucose level below 8.35 mM at 25 nmol/kg, ip administered for 0.5 hrs; type: functional; outline: as §1
Mus musculus [9] = test: Hypoglycemic activity in C57BL/6J-m+/+Leprdb (db/db) mouse assessed as reduction of plasma glucose level at 25 nmol/kg, ip administered 0.5 hrs prior to glucose challenge measured after 18 to 21 hrs by IPGTT (reference value: >30 mM); type: functional
Mus musculus [10] = test: Hypoglycemic activity in C57BL/6J-m+/+Leprdb (db/db) mouse assessed as reduction of plasma glucose level at 25 nmol/kg, ip administered 0.5 hrs prior to glucose challenge measured at 21.5 hrs by IPGTT (reference value: >30 mM); type: functional
Mus musculus [11] = test: Hypoglycemic activity in C57BL/6J-m+/+Leprdb (db/db) mouse assessed as reduction of plasma glucose level at 25 nmol/kg, ip administered 0.5 hrs prior to glucose challenge measured at 21.5 to 24 hrs by IPGTT; type: functional, organism-based
Mus musculus [12] = test: Hypoglycemic activity in C57BL/6J-m+/+Leprdb (db/db) mouse assessed as reduction of plasma glucose level at 25 nmol/kg, ip administered 0.5 hrs prior to glucose challenge measured up to 17 hrs by IPGTT (reference value: >30 mM); type: functional
[13] = Mean residence time in Sprague-Dawley rat at 15 nmol/kg, sc by LC-MS/MS analysis; type: ADME, organism-based; conditions: in vivo
[14] = Elimination half life in Sprague-Dawley rat at 15 nmol/kg, sc by LC-MS/MS analysis; type: ADME, organism-based; conditions: in vivo, read-out: beta t1/2 (converted)
Rattus norvegicus [15] = test: AUC (0 to infinity) in Sprague-Dawley rat at 15 nmol/kg, sc by LC-MS/MS analysis; type: ADME, organism-based, Plasma; parameters: dose 15 nmol/kg, route subcutaneous, time infinity; conditions: in vivo
[16] = Cmax in Sprague-Dawley rat at 15 nmol/kg, sc by LC-MS/MS analysis; type: ADME, organism-based; parameters: dose 15 nmol/kg, route subcutaneous; conditions: in vivo
[17] = Tmax in Sprague-Dawley rat at 15 nmol/kg, sc by LC-MS/MS analysis; type: ADME, organism-based; conditions: in vivo
Rattus norvegicus [18] = test: Antidiabetic activity in Sprague-Dawley rat assessed as reduction of plasma glucose level at 25 nmol/kg, ip administered 0.5 hrs prior to glucose challenge measured at 15 to 60 mins by OGTT; type: functional, organism-based
Rattus norvegicus [19] = test: Antidiabetic activity in Sprague-Dawley rat assessed as increase of plasma insulin level at 25 nmol/kg, ip administered 0.5 hrs prior to glucose challenge measured for 120 mins by ELISA; type: functional, organism-based
Outline: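 SD rats (200−250 g, n = 6/group) were fasted 12 h and given compound ip (25 nmol/kg) or saline 0.5 h before oral glucose (10 g/kg). Tail-vein blood glucose was read with a meter at −30, 0, 15, 30, 45, 60, 90, 120 and 180 min. Insulin was measured by rat insulin ELISA. Mean ± SD.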

Rattus norvegicus [20] = test: Antidiabetic activity in Sprague-Dawley rat assessed as increase of plasma insulin level at 25 nmol/kg, ip administered 0.5 hrs prior to glucose challenge measured at 45 mins by ELISA; type: functional
Rattus norvegicus [21] = test: Antidiabetic activity in Sprague-Dawley rat assessed as reduction of plasma glucose level at 25 nmol/kg, ip administered 0.5 hrs prior to glucose challenge by OGTT (reference value: 13.32 +/- 1.84 mM); type: functional
albumin = albumin (Homo sapiens, UniProt P02768); test: Binding affinity to human serum albumin at 100 ug/mL after 3 hrs relative to control; type: ADME; conditions: read-out: PB (converted)
Outline: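 Peptide at 100 μg/mL in PBS (50 μL) was incubated with HSA-conjugated Sepharose resin for 3 h at 25 °C, then centrifuged (1000 rpm, 10 min). Unbound peptide in the supernatant was quantified by micro BCA assay. Nonspecific adsorption was corrected with NHS-inactivated, albumin-free resin.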

[22] = Half life in Sprague-Dawley rat plasma at 1000 ng/mL by LC-MS/MS analysis; type: ADME, cell-free
[23] = target: Glucagon-like peptide 1 receptor (Homo sapiens, UniProt P43220); test: Activation of human GLP-1 receptor overexpressed in HEK293 cells assessed as cAMP accumulation after 20 mins by HTRF assay; type: functional, cell-based
Rattus norvegicus [24] = test: Antidiabetic activity in Sprague-Dawley rat assessed as increase of plasma insulin level at 25 nmol/kg, ip administered 0.5 hrs prior to glucose challenge measured at 15 mins by ELISA; type: functional
Mus musculus [25] = test: Antidiabetic activity in C57BL/6J-m+/+Leprdb (db/db) mouse assessed as reduction of blood glucose level at 50 nmol/kg, ip qd administered for 49 days followed by glucose challenge on day 52 measured after 120 mins post glucose challenge by IPGTT; type: functional, organism-based
Outline: (§2)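 Mice from the 49-day once-daily ip dosing study (db/db, n = 8/group) were tested by IPGTT on day 0 and day 52, 3 days after the last dose. They were fasted 18 h, challenged ip with 1 g/kg glucose, and tail-vein glucose was read with a meter at 0, 15, 30, 45, 60, 90 and 120 min.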

Mus musculus [26] = test: Antidiabetic activity in C57BL/6J-m+/+Leprdb (db/db) mouse assessed as reduction of blood glucose level at 25 nmol/kg, ip qd administered for 49 days followed by glucose challenge on day 52 measured after 120 mins post glucose challenge by IPGTT; type: functional, organism-based; outline: as §2
Mus musculus [27] = test: Antidiabetic activity in C57BL/6J-m+/+Leprdb (db/db) mouse assessed as reduction of blood glucose level at 50 nmol/kg, ip qd administered for 49 days followed by glucose challenge on day 52 measured up to 90 mins post glucose challenge by IPGTT; type: functional, organism-based; outline: as §2
Mus musculus [28] = test: Antidiabetic activity in C57BL/6J-m+/+Leprdb (db/db) mouse assessed as reduction of blood glucose level at 25 nmol/kg, ip qd administered for 49 days followed by glucose challenge on day 52 measured up to 90 mins post glucose challenge by IPGTT; type: functional, organism-based; outline: as §2
Mus musculus [29] = test: Antidiabetic activity in ip dosed C57BL/6J-m+/+Leprdb (db/db) mouse assessed as suppression of body weight gain administered as qd measured over 7 weeks of drug treatment; type: functional, organism-based
Outline: (§3)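 Male and female db/db mice (6 weeks, n = 8/group) were matched on HbA1c and given ip injections once daily for 49 days (25 or 50 nmol/kg; comparator 25 nmol/kg; saline controls). Wild-type C57BL/6 littermates served for normalization. HbA1c was measured weekly and body weight daily.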

Mus musculus [30] = test: Antidiabetic activity in C57BL/6J-m+/+Leprdb (db/db) mouse assessed as reduction of HbA1c level at 25 to 50 nmol/kg, ip qd measured over 7 weeks of drug treatment; type: functional, organism-based; outline: as §3
Rattus norvegicus [31] = test: Anticoagulant activity in Sprague-Dawley rat assessed as activated […] time at 150 nmol/kg, iv administered for 6 days measured on day 7 by coagulometric analysis (reference value: 26.5 +/- 0.81 secs); type: functional
Rattus norvegicus [32] = test: Anticoagulant activity in Sprague-Dawley rat assessed as activated […] time at 25 nmol/kg, iv administered for 6 days measured on day 7 by coagulometric analysis (reference value: 26.5 +/- 0.81 secs); type: functional
Rattus norvegicus [33] = test: Anticoagulant activity in Sprague-Dawley rat assessed as thombin time at 150 nmol/kg, iv administered for 6 days measured on day 7 by coagulometric analysis (reference value: 19.38 +/- 0.72 secs); type: functional
Rattus norvegicus [34] = test: Anticoagulant activity in Sprague-Dawley rat assessed as thombin time at 25 nmol/kg, iv administered for 6 days measured on day 7 by coagulometric analysis (reference value: 19.38 +/- 0.72 secs); type: functional

albumin, sequence (P02768 whole entry): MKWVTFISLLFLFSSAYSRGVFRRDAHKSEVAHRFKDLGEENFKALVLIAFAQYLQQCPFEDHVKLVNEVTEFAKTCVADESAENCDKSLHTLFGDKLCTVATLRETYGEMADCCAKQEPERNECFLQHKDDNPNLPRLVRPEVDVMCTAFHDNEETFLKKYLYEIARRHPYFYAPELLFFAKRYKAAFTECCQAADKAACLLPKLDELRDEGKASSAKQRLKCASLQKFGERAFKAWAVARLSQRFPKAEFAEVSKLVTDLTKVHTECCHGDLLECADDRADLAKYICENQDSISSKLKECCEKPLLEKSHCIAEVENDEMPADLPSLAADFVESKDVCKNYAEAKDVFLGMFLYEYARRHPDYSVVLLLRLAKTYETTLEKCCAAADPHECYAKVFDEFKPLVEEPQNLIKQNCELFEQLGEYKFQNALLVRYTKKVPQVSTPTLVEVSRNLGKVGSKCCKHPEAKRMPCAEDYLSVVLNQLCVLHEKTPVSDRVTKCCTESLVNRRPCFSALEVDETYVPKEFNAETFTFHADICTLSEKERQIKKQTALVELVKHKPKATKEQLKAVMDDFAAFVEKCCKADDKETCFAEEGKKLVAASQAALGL
Glucagon-like peptide 1 receptor, sequence (P43220 whole entry): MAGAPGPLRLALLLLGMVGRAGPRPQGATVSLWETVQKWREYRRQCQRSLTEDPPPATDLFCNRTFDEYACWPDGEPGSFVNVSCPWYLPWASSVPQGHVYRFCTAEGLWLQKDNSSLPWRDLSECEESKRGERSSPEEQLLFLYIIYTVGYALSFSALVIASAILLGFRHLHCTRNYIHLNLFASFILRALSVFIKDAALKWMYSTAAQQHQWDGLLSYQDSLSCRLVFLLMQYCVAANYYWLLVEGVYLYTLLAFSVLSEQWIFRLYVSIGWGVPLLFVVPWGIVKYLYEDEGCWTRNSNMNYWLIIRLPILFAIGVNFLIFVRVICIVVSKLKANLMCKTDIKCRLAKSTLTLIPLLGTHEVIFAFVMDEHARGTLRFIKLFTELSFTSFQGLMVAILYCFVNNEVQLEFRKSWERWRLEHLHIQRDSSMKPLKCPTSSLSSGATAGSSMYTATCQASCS

SMILES: O=c1oc2ccccc2c(O)c1Cc1c(O)c2ccccc2oc1=O [DICUMAROL]
- PT (Rattus norvegicus [1]): 25.22 s
- APTT (Rattus norvegicus [2]): 56.36 s
- TT (Rattus norvegicus [3]): 36.85 s

SMILES: CC[C@H](C)[C@H](NC(=O)[C@H](Cc1ccccc1)NC(=O)[C@H](CCC(=O)O)NC(=O)[C@H](CCCCN)NC(=O)[C@H](C)NC(=O)[C@H](C)NC(=O)[C@H](CCC(N)=O)NC(=O)CNC(=O)[C@H](CCC(=O)O)NC(=O)[C@H](CC(C)C)NC(=O)[C@H](Cc1ccc(O)cc1)NC(=O)[C@H](CO)NC(=O)[C@H](CSC1CC(=O)N(CCCCCCCCCCCC(=O)Nc2ccc(C(c3c(O)c4ccccc4oc3=O)c3c(O)c4ccccc4oc3=O)cc2)C1=O)NC(=O)[C@@H](NC(=O)[C@H](CC(=O)O)NC(=O)[C@H](CO)NC(=O)[C@@H](NC(=O)[C@H](Cc1ccccc1)NC(=O)[C@@H](NC(=O)CNC(=O)[C@H](CCC(=O)O)NC(=O)CNC(=O)[C@@H](N)Cc1cnc[nH]1)[C@@H](C)O)[C@@H](C)O)C(C)C)C(=O)N[C@@H](C)C(=O)N[C@@H](Cc1c[nH]c2ccccc12)C(=O)N[C@@H](CC(C)C)C(=O)N[C@H](C(=O)N[C@@H](CCCCN)C(=O)NCC(=O)N[C@@H](CCCNC(=N)N)C(N)=O)C(C)C (stereo not given in full)
- PT (Rattus norvegicus [4]): 13.55 s
- PT (Rattus norvegicus [5]): 13.39 s
- Activity (Mus musculus [6]): Active
- Time (Mus musculus [7]): 35.8 h
- Time (Mus musculus [8]): 24.7 h
- Activity (Mus musculus [9]): <16 mM
- Activity (Mus musculus [10]): 13.8 mM
- Activity (Mus musculus [11]): Active
- Activity (Mus musculus [12]): <12 mM
- MRT [13]: 33.8 h
- half-life [14]: 1320 min
- AUC (Rattus norvegicus [15]): 40600 ng·h/mL
- Cmax [16]: 880 ng/mL
- Tmax [17]: 1.82 h
- Activity (Rattus norvegicus [18]): Active
- Activity (Rattus norvegicus [19]): Active
- Activity (Rattus norvegicus [20]): 582.08 pM
- Activity (Rattus norvegicus [21]): 6.9 mM
- fraction unbound at 3 h, 100 ug/mL (albumin): 0.036
- half-life at 1000 ng/mL [22]: 2.83 days
- EC50 [23]: 0.0368 nM
- Activity (Rattus norvegicus [24]): 1274.72 pM
- Activity (Mus musculus [25]): inactive
- Activity (Mus musculus [26]): inactive
- Activity (Mus musculus [27]): Active
- Activity (Mus musculus [28]): Active
- Activity (Mus musculus [29]): Dose-dependent effect
- Activity (Mus musculus [30]): Active
- APTT (Rattus norvegicus [31]): 26.38 s
- APTT (Rattus norvegicus [32]): 26.39 s
- TT (Rattus norvegicus [33]): 19.49 s
- TT (Rattus norvegicus [34]): 19.63 s
